Results: PMC3108854 (Molecular and biochemical parasitology, 2010)
One block for each molecule: values may come before it.

Assays:
[1] = biological target: T1, Pf N-Myristoyl Transferase (Plasmodium falciparum, UniProt Q8ILW6); experiment: N-myristoyltransferase biochemical assay; conditions: read-out: NMT IC50, positive control
T1 sequence (Q8ILW6 1-410): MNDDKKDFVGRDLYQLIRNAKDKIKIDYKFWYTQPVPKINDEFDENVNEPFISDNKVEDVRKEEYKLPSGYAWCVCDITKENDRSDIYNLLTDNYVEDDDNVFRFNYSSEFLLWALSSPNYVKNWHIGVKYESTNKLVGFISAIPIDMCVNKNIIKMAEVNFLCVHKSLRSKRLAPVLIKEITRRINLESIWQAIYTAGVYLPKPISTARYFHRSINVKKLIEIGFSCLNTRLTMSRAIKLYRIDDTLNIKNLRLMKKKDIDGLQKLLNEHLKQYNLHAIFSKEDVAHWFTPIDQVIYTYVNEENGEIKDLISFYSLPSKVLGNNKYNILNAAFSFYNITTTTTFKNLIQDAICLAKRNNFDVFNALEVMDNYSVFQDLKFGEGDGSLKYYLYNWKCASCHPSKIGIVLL

Pf dUTPase = biological target: T2, Pf dUTPase (Plasmodium falciparum, UniProt Q8II92); experiment: dUTPase biochemical assay
T2 sequence (Q8II92 1-173): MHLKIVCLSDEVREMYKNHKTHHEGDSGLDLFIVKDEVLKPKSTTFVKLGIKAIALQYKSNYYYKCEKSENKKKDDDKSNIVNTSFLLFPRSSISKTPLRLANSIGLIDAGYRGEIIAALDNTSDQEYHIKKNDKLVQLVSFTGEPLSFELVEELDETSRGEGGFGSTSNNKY

[2] = biological target: Pf Adenylosuccinate Synthase (Plasmodium falciparum, UniProt Q9U8D3); experiment: adenylosuccinate synthetase biochemical assay
Chain of Pf Adenylosuccinate Synthase (Q9U8D3 whole entry): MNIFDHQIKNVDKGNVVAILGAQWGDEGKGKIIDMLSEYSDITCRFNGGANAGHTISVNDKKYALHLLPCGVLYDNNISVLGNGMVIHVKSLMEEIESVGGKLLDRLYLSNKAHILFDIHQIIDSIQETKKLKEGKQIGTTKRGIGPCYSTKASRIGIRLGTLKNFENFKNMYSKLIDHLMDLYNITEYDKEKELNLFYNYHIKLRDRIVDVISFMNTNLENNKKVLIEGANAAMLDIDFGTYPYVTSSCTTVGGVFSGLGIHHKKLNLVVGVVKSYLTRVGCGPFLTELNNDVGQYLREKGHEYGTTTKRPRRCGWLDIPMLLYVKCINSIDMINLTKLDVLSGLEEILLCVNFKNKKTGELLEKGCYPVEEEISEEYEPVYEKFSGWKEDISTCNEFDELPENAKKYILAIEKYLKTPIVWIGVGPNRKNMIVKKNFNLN

P. falciparum strain 3d7 = experiment: erythrocyte-based P. falciparum strain 3d7 infection; format: cell-based; conditions: Plasmodium falciparum, 3D7, read-out: EC50 against P. falciparum in vitro
How it was run: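 P. falciparum was grown in erythrocytes. The primary screen used 1.25 μM, and ≥50% growth inhibition counted as a hit. Hits were retested in 8-point dose-response curves for EC₅₀ against sulfadoxine-resistant 3D7 and multidrug-resistant W2. Compounds with CC₅₀/EC₅₀ <5 (Huh7 cells) or that quenched fluorescence were excluded.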

- IC50 [1]: ~3 µM
Compound: O=C(O)C1=CC(=C(c2ccc(O)c(C(=O)O)c2)c2ccc(O)c(C(=O)O)c2)C=CC1=O [aurintricarboxylate]

- IC50 (Pf dUTPase): 2.4 µM
Compound: O=c1ccn([C@H]2C[C@H](O)[C@@H](COC(c3ccccc3)(c3ccccc3)c3ccccc3)O2)c(=O)[nH]1 [2′-deoxy-5′-O-(triphenylmethyl)uridine]

Compound: O=CN(O)CC(=O)O [Hadacidin]
- IC50 [2]: 62 µM

- EC50 (P. falciparum strain 3d7): ~7.05 µM
Compound: O=P(O)(O)C(O)(Cc1ccccc1)P(=O)(O)O [(1-hydroxy-2-phenylethylidene)bis-phosphonic acid]
